≈ marks a conversion by molar mass, not a printed value. Each block holds one molecule with its values, some of them ahead of it.
Columns and labels:
Format in all cases: functional
Staphylococcus aureus [1] = experiment: Minimum inhibitory concentration against Staphylococcus aureus ATCC 6538PEry-S; details: ATCC 6538P
How it was run: (§1)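 MICs were determined by agar dilution following National Committee for Clinical Laboratory Standards recommendations. Values are in µg/mL.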

[2] = Minimum inhibitory concentration against Haemophilus influenzae DILL Amp-R; how it was run: as §1
Streptococcus pneumoniae [3] = experiment: Minimum inhibitory concentration against Streptococcus pneumoniae 5649 efflux; how it was run: as §1
Staphylococcus aureus [4] = experiment: Minimum inhibitory concentration against Staphylococcus aureus A 5177 MLSB-i; how it was run: as §1
[5] = Minimum inhibitory concentration against Streptococcus pyogenes EES 61 Ery-S; how it was run: as §1
Staphylococcus aureus [6] = experiment: Minimum inhibitory concentration against Staphylococcus aureus A 5278 MLSB-c; how it was run: as §1
[7] = Minimum inhibitory concentration against Streptococcus pneumoniae 5737 MLSB; how it was run: as §1
[8] = Minimum inhibitory concentration against Streptococcus pyogenes PIU2548 efflux; how it was run: as §1
[9] = Minimum inhibitory concentration against Streptococcus pyogenes 930MLSB; how it was run: as §1
Streptococcus pneumoniae [10] = experiment: Minimum inhibitory concentration against Streptococcus pneumoniae ATCC 6303 Ery-S; how it was run: as §1

MIC (Staphylococcus aureus [1]): 0.39 µg/mL (≈ 0.466 µM)
MIC [2]: 8 µg/mL (≈ 9.56 µM)
MIC (Streptococcus pneumoniae [3]): 2 µg/mL (≈ 2.39 µM)
MIC (Staphylococcus aureus [4]): 0.2 µg/mL (≈ 0.239 µM)
MIC [5]: 0.03 µg/mL (≈ 0.0358 µM)
MIC (Staphylococcus aureus [6]): > 100 µg/mL
MIC [7]: 4 µg/mL (≈ 4.78 µM)
MIC [8]: 2 µg/mL (≈ 2.39 µM)
MIC [9]: 32 µg/mL (≈ 38.2 µM)
MIC (Streptococcus pneumoniae [10]): 0.125 µg/mL (≈ 0.149 µM)
Compound: CC[C@H]1OC(=O)[C@H](C)C(=O)[C@H](C)[C@@H](O[C@@H]2O[C@H](C)C[C@H](N(C)C)[C@H]2O)[C@](C)(OC/C=C/c2cnc3ccccc3c2)C[C@@H](C)C(=O)[C@H](C)[C@H]2N(CCN(C)C)C(=O)O[C@]12C

MIC (Staphylococcus aureus [1]): 25 µg/mL (≈ 40.5 µM)
MIC (Staphylococcus aureus [4]): 25 µg/mL (≈ 40.5 µM)
MIC [5]: 6.2 µg/mL (≈ 10.1 µM)
MIC (Staphylococcus aureus [6]): > 100 µg/mL
MIC [8]: 12.5 µg/mL (≈ 20.3 µM)
MIC [9]: > 100 µg/mL
Compound: CC[C@H]1OC(=O)[C@H](C)C(=O)[C@H](C)[C@@H](O[C@@H]2O[C@H](C)C[C@H](N(C)C)[C@H]2O)[C@](C)(OCCN)C[C@@H](C)C(=O)[C@H](C)[C@@H](O)[C@]1(C)O

MIC (Staphylococcus aureus [1]): 1.56 µg/mL (≈ 2.35 µM)
MIC [2]: 32 µg/mL (≈ 48.2 µM)
MIC (Streptococcus pneumoniae [3]): 0.5 µg/mL (≈ 0.753 µM)
MIC (Staphylococcus aureus [4]): 1.56 µg/mL (≈ 2.35 µM)
MIC [5]: 0.25 µg/mL (≈ 0.377 µM)
MIC (Staphylococcus aureus [6]): > 100 µg/mL
MIC [7]: > 128 µg/mL
MIC [8]: 4 µg/mL (≈ 6.03 µM)
MIC [9]: > 128 µg/mL
MIC (Streptococcus pneumoniae [10]): 0.25 µg/mL (≈ 0.377 µM)
Compound: C=CCO[C@]1(C)C[C@@H](C)C2=NCCN3C(=O)O[C@](C)([C@@H](CC)OC(=O)[C@H](C)C(=O)[C@H](C)[C@H]1O[C@@H]1O[C@H](C)C[C@H](N(C)C)[C@H]1O)[C@H]3[C@H]2C

MIC (Staphylococcus aureus [1]): 12.5 µg/mL (≈ 20.4 µM)
MIC [2]: > 128 µg/mL
MIC (Streptococcus pneumoniae [3]): 8 µg/mL (≈ 13 µM)
MIC (Staphylococcus aureus [4]): 50 µg/mL (≈ 81.5 µM)
MIC (Staphylococcus aureus [6]): > 100 µg/mL
MIC [7]: > 128 µg/mL
MIC [8]: 32 µg/mL (≈ 52.1 µM)
MIC [9]: > 128 µg/mL
MIC (Streptococcus pneumoniae [10]): 4 µg/mL (≈ 6.52 µM)
Compound: C=CCO[C@]1(C)C[C@@H](C)C(=O)[C@H](C)[C@@H](O)[C@](C)(O)[C@@H](CC)OC(=O)[C@H](C)C(=O)[C@H](C)[C@H]1O[C@@H]1O[C@H](C)C[C@H](N(C)C)[C@H]1O

Further lines, the molecule ahead of its results:

Compound: CC[C@H]1OC(=O)[C@H](C)C(=O)[C@H](C)[C@@H](O[C@@H]2O[C@H](C)C[C@H](N(C)C)[C@H]2O)[C@](C)(OC/C=C/c2ccc3ncccc3c2)C[C@@H](C)C(=O)[C@H](C)[C@H]2NC(=O)O[C@@]21C
MIC (Staphylococcus aureus [1]): 0.05 µg/mL (≈ 0.0653 µM)
MIC [2]: 1 µg/mL (≈ 1.31 µM)
MIC (Streptococcus pneumoniae [3]): 0.25 µg/mL (≈ 0.326 µM)
MIC (Staphylococcus aureus [4]): 0.05 µg/mL (≈ 0.0653 µM)
MIC [5]: 0.004 µg/mL (≈ 0.00522 µM)
MIC (Staphylococcus aureus [6]): > 100 µg/mL
MIC [7]: 1 µg/mL (≈ 1.31 µM)
MIC [8]: 0.25 µg/mL (≈ 0.326 µM)
MIC [9]: 1 µg/mL (≈ 1.31 µM)
MIC (Streptococcus pneumoniae [10]): 0.004 µg/mL (≈ 0.00522 µM)

Compound: CC[C@H]1OC(=O)[C@H](C)C(=O)[C@H](C)[C@@H](O[C@@H]2O[C@H](C)C[C@H](N(C)C)[C@H]2O)[C@](C)(OCCCc2ccccc2)C[C@@H](C)C(=O)[C@H](C)[C@@H](O)[C@]1(C)O
MIC (Staphylococcus aureus [1]): 6.2 µg/mL (≈ 8.96 µM)
MIC [2]: > 64 µg/mL
MIC (Streptococcus pneumoniae [3]): 1 µg/mL (≈ 1.45 µM)
MIC (Staphylococcus aureus [4]): 6.2 µg/mL (≈ 8.96 µM)
MIC [5]: 0.5 µg/mL (≈ 0.723 µM)
MIC (Staphylococcus aureus [6]): > 100 µg/mL
MIC [7]: 32 µg/mL (≈ 46.2 µM)
MIC [8]: 4 µg/mL (≈ 5.78 µM)
MIC [9]: 64 µg/mL (≈ 92.5 µM)
MIC (Streptococcus pneumoniae [10]): 1 µg/mL (≈ 1.45 µM)

Compound: CC[C@H]1OC(=O)[C@H](C)C(=O)[C@H](C)[C@@H](O[C@@H]2O[C@H](C)C[C@H](N(C)C)[C@H]2O)[C@](C)(OC/C=C/c2ccc3ccccc3n2)C[C@@H](C)C(=O)[C@H](C)[C@H]2NC(=O)O[C@@]21C
MIC (Staphylococcus aureus [1]): 0.39 µg/mL (≈ 0.509 µM)
MIC [2]: 8 µg/mL (≈ 10.4 µM)
MIC (Streptococcus pneumoniae [3]): 1 µg/mL (≈ 1.31 µM)
MIC (Staphylococcus aureus [4]): 0.39 µg/mL (≈ 0.509 µM)
MIC [5]: 0.125 µg/mL (≈ 0.163 µM)
MIC (Staphylococcus aureus [6]): > 100 µg/mL
MIC [7]: 64 µg/mL (≈ 83.6 µM)
MIC [8]: 1 µg/mL (≈ 1.31 µM)
MIC [9]: 16 µg/mL (≈ 20.9 µM)
MIC (Streptococcus pneumoniae [10]): 0.125 µg/mL (≈ 0.163 µM)

Compound: CC[C@H]1OC(=O)[C@H](C)C(=O)[C@H](C)[C@@H](O[C@@H]2O[C@H](C)C[C@H](N(C)C)[C@H]2O)[C@](C)(OCCNCCc2ccccc2)C[C@@H](C)C(=O)[C@H](C)[C@@H](O)[C@]1(C)O
MIC (Staphylococcus aureus [1]): 6.2 µg/mL (≈ 8.6 µM)
MIC [2]: 64 µg/mL (≈ 88.8 µM)
MIC (Streptococcus pneumoniae [3]): 4 µg/mL (≈ 5.55 µM)
MIC (Staphylococcus aureus [4]): 6.2 µg/mL (≈ 8.6 µM)
MIC [5]: 2 µg/mL (≈ 2.77 µM)
MIC (Staphylococcus aureus [6]): > 100 µg/mL
MIC [7]: > 128 µg/mL
MIC [8]: 8 µg/mL (≈ 11.1 µM)
MIC [9]: > 128 µg/mL
MIC (Streptococcus pneumoniae [10]): 2 µg/mL (≈ 2.77 µM)

Compound: CC[C@H]1OC(=O)[C@H](C)C(=O)[C@H](C)[C@@H](O[C@@H]2O[C@H](C)C[C@H](N(C)C)[C@H]2O)[C@](C)(OC/C=C/c2cccc3cccnc23)C[C@@H](C)C(=O)[C@H](C)[C@H]2NC(=O)O[C@@]21C
MIC (Staphylococcus aureus [1]): 0.2 µg/mL (≈ 0.261 µM)
MIC [2]: 8 µg/mL (≈ 10.4 µM)
MIC (Streptococcus pneumoniae [3]): 0.5 µg/mL (≈ 0.653 µM)
MIC (Staphylococcus aureus [4]): 0.1 µg/mL (≈ 0.131 µM)
MIC [5]: 0.03 µg/mL (≈ 0.0392 µM)
MIC (Staphylococcus aureus [6]): > 100 µg/mL
MIC [7]: > 32 µg/mL
MIC [8]: 0.5 µg/mL (≈ 0.653 µM)
MIC [9]: > 32 µg/mL
MIC (Streptococcus pneumoniae [10]): 0.03 µg/mL (≈ 0.0392 µM)

Compound: CC[C@H]1OC(=O)[C@H](C)C(=O)[C@H](C)[C@@H](O[C@@H]2O[C@H](C)C[C@H](N(C)C)[C@H]2O)[C@](C)(OC/C=C/c2cccc3ccccc23)C[C@@H](C)C(=O)[C@H](C)[C@H]2NC(=O)O[C@@]21C
MIC (Staphylococcus aureus [1]): 0.1 µg/mL (≈ 0.131 µM)
MIC [2]: 4 µg/mL (≈ 5.23 µM)
MIC (Streptococcus pneumoniae [3]): 0.25 µg/mL (≈ 0.327 µM)
MIC (Staphylococcus aureus [4]): 0.1 µg/mL (≈ 0.131 µM)
MIC [5]: 0.015 µg/mL (≈ 0.0196 µM)
MIC (Staphylococcus aureus [6]): 50 µg/mL (≈ 65.4 µM)
MIC [7]: 8 µg/mL (≈ 10.5 µM)
MIC [8]: 0.25 µg/mL (≈ 0.327 µM)
MIC [9]: 16 µg/mL (≈ 20.9 µM)
MIC (Streptococcus pneumoniae [10]): 0.015 µg/mL (≈ 0.0196 µM)

From ChEMBL document CHEMBL1134286, “Novel erythromycin derivatives with aryl groups tethered to the C-6 position are potent protein synthesis inhibitors and active against multidrug-resistant respiratory pathogens” (J Med Chem, 2001)
